Assay [1] deals with Cavia porcellus. The assay is described as follows: In vivo functional antagonistic activity in inhibiting BK (5 ug/kg, i.v.) induced bronchoconstriction in guinea pigs by 100 ug/kg iv administration. The procedure, abridged: (§1)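 Male Hartley guinea pigs (470–750 g), fasted overnight, pentobarbital 30 mg/kg i.p., ventilated 10 mL/kg at 60 breaths/min, alcuronium 0.5 mg/kg i.v., propranolol 10 mg/kg s.c. BK in saline/0.1% BSA i.v.; compound in 5% citric acid i.v. 25 min after first BK, BK repeated 5 min later. Peak insufflation pressure rise (Konzett–Rössler); % inhibition versus vehicle, n = 3–4.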

Assay [2] addresses T1, B2 bradykinin receptor (Cavia porcellus, UniProt O70526).
T1 sequence (O70526 whole entry): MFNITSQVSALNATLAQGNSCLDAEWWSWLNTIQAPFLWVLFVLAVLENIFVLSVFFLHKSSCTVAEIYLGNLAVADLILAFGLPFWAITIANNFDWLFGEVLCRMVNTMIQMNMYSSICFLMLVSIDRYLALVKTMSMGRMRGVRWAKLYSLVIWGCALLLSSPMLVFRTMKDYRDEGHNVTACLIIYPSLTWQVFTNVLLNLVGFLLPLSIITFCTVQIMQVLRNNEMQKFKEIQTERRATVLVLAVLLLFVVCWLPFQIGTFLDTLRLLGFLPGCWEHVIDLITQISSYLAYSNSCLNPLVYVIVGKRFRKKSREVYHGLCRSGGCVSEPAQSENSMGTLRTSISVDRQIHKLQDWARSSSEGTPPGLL
The assay is described as follows: Inhibition of specific binding of [3H]BK at 0.06 nM to bradykinin receptor B2 in guinea pig ileum membrane preparations by 50%. The format is cell membranes. The procedure, abridged:
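Ileum membranes from male Hartley guinea pigs, 0.2 mg protein/mL, in TES pH 6.8 containing phenanthroline, bacitracin, DTT, captopril and 0.1% BSA. Incubated with [3H]BK and compound at room temperature for 60 min. GF/B filtration, scintillation counting; nonspecific binding with 1 μM BK. Three experiments.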

In assay [3] the target is T2, B2 bradykinin receptor (Homo sapiens, UniProt P30411).
T2 sequence (P30411 whole entry): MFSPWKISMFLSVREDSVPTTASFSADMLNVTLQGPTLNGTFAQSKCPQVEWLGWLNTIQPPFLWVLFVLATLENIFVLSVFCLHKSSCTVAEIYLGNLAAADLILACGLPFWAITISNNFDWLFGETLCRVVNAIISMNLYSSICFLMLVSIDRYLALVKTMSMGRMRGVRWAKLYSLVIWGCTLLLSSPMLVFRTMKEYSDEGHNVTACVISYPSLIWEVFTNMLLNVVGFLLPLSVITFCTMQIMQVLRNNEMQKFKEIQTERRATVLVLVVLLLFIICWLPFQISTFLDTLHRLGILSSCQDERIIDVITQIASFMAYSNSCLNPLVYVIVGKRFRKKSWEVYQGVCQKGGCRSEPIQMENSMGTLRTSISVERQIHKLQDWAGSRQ
Briefly: Inhibition of specific binding of [3H]BK at 1 nM to human bradykinin receptor B2 expressed in CHO cells by 50%. The format is cell-based. The procedure, abridged:
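Intact CHO (dhfr−) cells stably expressing human B2, seeded 3.0 × 10⁴/well for 1 day. Incubated with [3H]BK and compound 2 h at 4 °C in HEPES/N-methyl-D-glucamine buffer pH 7.2 with enalaprilat, bacitracin and 0.1% BSA. Cells lysed in SDS/NaOH and counted; nonspecific binding with 1 μM BK. Three experiments.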

Assay [4] deals with CHO. The assay is described as follows: Relative agonistic activity in IP formation compared to BK (10 nM) IPs in CHO cells expressing the cloned human B2 receptor at 10 uM concentration. The format is functional, Cricetulus griseus. The procedure, abridged:
(§2)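 Human B2-CHO cells labeled 24 h with [3H]inositol (1 μCi/mL). Preincubated in PBS/0.2% BSA with 10 mM LiCl for 30 min at 37 °C, then compound for 30 min at 37 °C. Stopped with 5% TCA. IP1–IP3 separated on AG 1-X8 and counted. Basal counts subtracted; response expressed relative to 10 nM BK.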

The subject of assay [5] is CHO. The assay is described as follows: Relative agonistic activity in IP formation compared to BK (10 nM) IPs in CHO cells expressing the cloned human B2 receptor at 1 uM concentration. The class given is functional, Cricetulus griseus. The method in brief:
as §2

Assay [6] has as its system Cavia porcellus. Briefly: In vivo functional antagonistic activity in inhibiting BK (5 ug/kg, i.v.) induced bronchoconstriction in guinea pigs by 10 ug/kg iv administration. The method in brief: as §1

Consider `CNC(=O)c1ccc(/C=C/C(=O)NCC(=O)N(C)c2ccc(Cl)c(COc3cccc4c(N5CCOCC5)cc(C)nc34)c2Cl)cn1.Cl`, for which, in the assay with Cavia porcellus [1], the Inhibition was found to be 72.3%. Further, the IC50 at B2 bradykinin receptor [2] is 85 nM; at B2 bradykinin receptor [3], 1.1 nM.
In the case of `CNC(=O)c1ccc(/C=C/C(=O)NCC(=O)N(C)c2ccc(Cl)c(COc3cccc4c(N5CCCC5)cc(C)nc34)c2Cl)cc1`, the figures for the IC50 at B2 bradykinin receptor [2] and on B2 bradykinin receptor [3] were 2300 nM and 87 nM, respectively.
As for `Cc1cc(N(C)C)c2cccc(OCc3c(Cl)ccc(N(C)C(=O)CNC(=O)/C=C/c4ccc(C(=O)NCc5ccccn5)cc4)c3Cl)c2n1.Cl`, in the assay with Cavia porcellus [1], the Inhibition was found to be 97.3%. The figures for the IC50 on B2 bradykinin receptor [2] and on B2 bradykinin receptor [3] were 28 nM and 5.9 nM, respectively.
For the compound `Cc1cc(N2CCOCC2)c2cccc(OCc3c(Cl)ccc(N(C)C(=O)CNC(=O)/C=C/c4ccc(NC(=O)c5ccncc5)cc4)c3Cl)c2n1.Cl`, the IC50 at B2 bradykinin receptor [2] amounted to 29 nM; on B2 bradykinin receptor [3], 1 nM. For the same compound, the figures for the Relative agonistic activity with CHO [4] and with CHO [5] were 0.9% and -0.1%, respectively.
In the case of `Cc1cc(N(C)C)c2cccc(OCc3c(Cl)ccc(N(C)C(=O)CNC(=O)Nc4cccc(C(=O)Nc5ccncc5)c4)c3Cl)c2n1.Cl`, the Inhibition in the assay on Cavia porcellus [1] amounted to 97.7%. The values for the IC50 on B2 bradykinin receptor [2] and at B2 bradykinin receptor [3] were 12 nM and 2.2 nM, respectively.
With `CNC(=O)c1ccc(/C=C/C(=O)NCC(=O)N(C)c2ccc(Cl)c(COc3cccc4c(N(C)C)cc(C)nc34)c2Cl)cn1.Cl`, the values for the IC50 at B2 bradykinin receptor [2] and on B2 bradykinin receptor [3] were 1.2 nM and 1.6 nM, respectively. The compound further showed an Inhibition with Cavia porcellus [6] of 85.5%.
As to `Cc1cc(N2CCCCC2)c2cccc(OCc3c(Cl)ccc(N(C)C(=O)CNC(=O)/C=C/c4ccc(C(=O)Nc5ccncc5)cc4)c3Cl)c2n1.Cl`, the figures for the IC50 on B2 bradykinin receptor [2] and at B2 bradykinin receptor [3] were 240 nM and 0.52 nM, respectively. For the same compound, the Relative agonistic activity in the assay with CHO [4] is 12.7%; in the assay on CHO [5], 5.7%.
The matching figures for `Cc1cc(N2CCOCC2)c2cccc(OCc3c(Cl)ccc(N(C)C(=O)CNC(=O)/C=C/c4ccc(N5CCCC5=O)cc4)c3Cl)c2n1.Cl.Cl.Cl.Cl`: 13 nM, 1.8 nM, 9.2% and 6%.
Compound `CC(=O)Nc1ccc(/C=C/C(=O)NCC(=O)N(C)c2ccc(Cl)c(COc3cccc4c(N(C)C)cc(C)nc34)c2Cl)cc1C.Cl.Cl.Cl.Cl` registered an Inhibition with Cavia porcellus [1] of 94.7%. Also, the IC50 on B2 bradykinin receptor [2] was 21 nM; at B2 bradykinin receptor [3], 4.8 nM.
As to `CNC(=O)c1ccc(/C=C/C(=O)NCC(=O)N(C)c2ccc(Cl)c(COc3cccc4c(NCCN(C)C)cc(C)nc34)c2Cl)cc1`, the results for the IC50 on B2 bradykinin receptor [2] and on B2 bradykinin receptor [3] were 2300 nM and 2500 nM, respectively.
On to `CNC(=O)c1ccc(/C=C/C(=O)NCC(=O)N(C)c2ccc(Cl)c(COc3cccc4c(N5CCCCC5)cc(C)nc34)c2Cl)cc1.Cl.Cl.Cl.Cl`, for which the values for the IC50 at B2 bradykinin receptor [2] and at B2 bradykinin receptor [3] were 68 nM and 1.1 nM, respectively. Also, the figures for the Relative agonistic activity in the assay with CHO [4] and with CHO [5] were 4.2% and 4.4%, respectively.
The matching figures for `Cc1cc(N2CCCCC2)c2cccc(OCc3c(Cl)ccc(N(C)C(=O)CNC(=O)/C=C/c4ccc(NC(=O)c5ccncc5)cc4)c3Cl)c2n1.Cl`: 75 nM, 1.6 nM, 5.3% and 5.6%.
`Cc1cc(N2CCCCC2)c2cccc(OCc3c(Cl)ccc(N(C)C(=O)CNC(=O)/C=C/c4ccc(C(=O)NCc5ccccn5)cc4)c3Cl)c2n1.Cl`: the Inhibition with Cavia porcellus [1] came out at 72.6%. For the same compound, the IC50 on B2 bradykinin receptor [2] turned out to be 40 nM; at B2 bradykinin receptor [3], 2.5 nM.
The matching figures for `CC(=O)Nc1ccc(/C=C/C(=O)NCC(=O)N(C)c2ccc(Cl)c(COc3cccc4c(N5CCOCC5)cc(C)nc34)c2Cl)cn1`: 47.8%, 65 nM and 1.8 nM.
In the case of `CNC(=O)c1ccc(/C=C/C(=O)NCC(=O)N(C)c2ccc(Cl)c(COc3cccc4c(N5CCCCCC5)cc(C)nc34)c2Cl)cc1`, the IC50 came out at 840 nM at B2 bradykinin receptor [2] and 37 nM on B2 bradykinin receptor [3].
Take `Cc1cc(N(C)C)c2cccc(OCc3c(Cl)ccc(N(C)C(=O)CNC(=O)/C=C/c4ccc(NC(=O)c5ccncc5)cc4)c3Cl)c2n1.Cl`: the IC50 was 6.9 nM on B2 bradykinin receptor [2] and 0.47 nM on B2 bradykinin receptor [3]. In addition, in the assay with Cavia porcellus [6], the Inhibition amounted to 59%.
The matching figures for `CNC(=O)c1ccc(/C=C/C(=O)NCC(=O)N(C)c2ccc(Cl)c(COc3cccc4c(N(C)C)cc(C)nc34)c2Cl)cc1OC.Cl.Cl.Cl.Cl`: 5.6 nM, 2 nM and 88.7%.
For the compound `Cc1cc(N2CCCCC2)c2cccc(OCc3c(Cl)ccc(N(C)C(=O)CNC(=O)/C=C/c4ccc(N5CCCC5=O)cc4)c3Cl)c2n1.Cl.Cl.Cl.Cl`, the IC50 on B2 bradykinin receptor [2] is 28 nM; on B2 bradykinin receptor [3] it was 1.2 nM. Moreover, the Relative agonistic activity in the assay with CHO [4] was 18.7%; with CHO [5], 14.8%.
Consider `Cc1cc(N(C)C)c2cccc(OCc3c(Cl)ccc(N(C)C(=O)CNC(=O)/C=C/c4ccc(C(=O)Nc5ccncc5)cc4)c3Cl)c2n1.Cl`, for which the IC50 at B2 bradykinin receptor [2] was found to be 5.1 nM; at B2 bradykinin receptor [3], 0.7 nM. Moreover, the Inhibition in the assay on Cavia porcellus [6] was 86.3%.
`CNC(=O)c1ccc(/C=C/C(=O)NCC(=O)N(C)c2ccc(Cl)c(COc3cccc4c(N5CCOCC5)cc(C)nc34)c2Cl)cc1.Cl.Cl.Cl.Cl`: the IC50 at B2 bradykinin receptor [2] stood at 12 nM; at B2 bradykinin receptor [3], 2.7 nM. The figures for the Relative agonistic activity with CHO [4] and with CHO [5] were -1.9% and 0.9%, respectively.
As for `CC(=O)Nc1ccc(/C=C/C(=O)NCC(=O)N(C)c2ccc(Cl)c(COc3cccc4c(N(C)C)cc(C)nc34)c2Cl)cn1.Cl`, the values for the IC50 at B2 bradykinin receptor [2] and at B2 bradykinin receptor [3] were 6.3 nM and 4.2 nM, respectively. In addition, the Inhibition with Cavia porcellus [6] was 89.4%.
With `Cc1cc(N2CCOCC2)c2cccc(OCc3c(Cl)ccc(N(C)C(=O)CNC(=O)/C=C/c4ccc(C(=O)Nc5ccncc5)cc4)c3Cl)c2n1.Cl`, the figures for the Inhibition in the assay with Cavia porcellus [1] and in the assay with Cavia porcellus [6] were 91.8% and 46.2%, respectively. Also, the results for the IC50 at B2 bradykinin receptor [2] and at B2 bradykinin receptor [3] were 37 nM and 0.64 nM, respectively.
For the compound `Cc1cc(N2CCOCC2)c2cccc(OCc3c(Cl)ccc(N(C)C(=O)CNC(=O)/C=C/c4ccc(C(=O)N(C)C)cc4)c3Cl)c2n1`, the IC50 on B2 bradykinin receptor [2] stood at 43 nM; on B2 bradykinin receptor [3], 0.88 nM.
In the assay on Cavia porcellus [6], `Cc1cc(N(C)C)c2cccc(OCc3c(Cl)ccc(N(C)C(=O)CNC(=O)/C=C/c4ccc(C(=O)N(C)C)cc4)c3Cl)c2n1.Cl.Cl` returned an Inhibition of 73.4%.
As to `Cc1cc(N(C)C)c2cccc(OCc3c(Cl)ccc(N(C)C(=O)CNC(=O)/C=C/c4ccc(C(=O)N(C)C)nc4)c3Cl)c2n1.Cl.Cl.Cl.Cl`, the IC50 was 8.1 nM on B2 bradykinin receptor [2] and 4 nM at B2 bradykinin receptor [3]. The compound further registered an Inhibition in the assay with Cavia porcellus [6] of 89.7%.
As for `CNC(=O)c1ccc(/C=C/C(=O)NCC(=O)N(C)c2ccc(Cl)c(COc3cccc4c(NCCOC)cc(C)nc34)c2Cl)cc1`, the IC50 was determined as 49 nM on B2 bradykinin receptor [2] and 41 nM on B2 bradykinin receptor [3].
For the compound `CNC(=O)c1ccc(/C=C/C(=O)NCC(=O)N(C)c2ccc(Cl)c(COc3cccc4c(N5CCN(C)CC5)cc(C)nc34)c2Cl)cc1`, the IC50 at B2 bradykinin receptor [2] worked out at 1500 nM; on B2 bradykinin receptor [3], 98 nM.
Take `Cc1cc(N2CCCCC2)c2cccc(OCc3c(Cl)ccc(N(C)C(=O)CNC(=O)/C=C/c4ccc(C(=O)N(C)C)cc4)c3Cl)c2n1.Cl.Cl.Cl.Cl`: the IC50 worked out at 30 nM on B2 bradykinin receptor [2] and 0.76 nM at B2 bradykinin receptor [3]. Moreover, the Relative agonistic activity in the assay with CHO [4] came out at 21.8%; in the assay on CHO [5], 17.2%.
Consider `CNC(=O)c1ccc(/C=C/C(=O)NCC(=O)N(C)c2ccc(Cl)c(COc3cccc4c(N(CCOC)CCOC)cc(C)nc34)c2Cl)cc1`, for which the IC50 on B2 bradykinin receptor [2] turned out to be 560 nM; at B2 bradykinin receptor [3] it was 19 nM.

As usually defined, the Inhibition is the share of the control response that was lost under treatment. Usually IC50 stands for the concentration needed to halve the response being measured. Read a high IC50 as weaker potency in that assay.

For the origin of these results see ChEMBL document CHEMBL1148313, “A new class of nonpeptide bradykinin B(2) receptor ligand, incorporating a 4-aminoquinoline framework. Identification of a key pharmacophore to determine species difference and agonist/antagonist profile” (J Med Chem, 2004).
